Converted amounts (≈) assume the structure as drawn.
Tests used:
Format in all cases: functional
[1] = test system: Pseudomonas aeruginosa; test: Antibacterial activity against Pseudomonas aeruginosa ATCC 27853 after 18 hrs by two fold serial dilution method; details: ATCC 27853, 18 h
In short: (§1)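 Agar two-fold serial dilution in melted Mueller-Hinton agar, final concentrations 128 down to 0.008 μg/mL. Plates inoculated with 10⁴ cfu and incubated at 35 °C for 18 h. MIC taken as the lowest concentration giving no visible growth on the plate.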

[2] = test system: Enterococcus faecalis; test: Antibacterial activity against Enterococcus faecalis 09-2 after 18 hrs by two fold serial dilution method; details: 09-2, 18 h; in short: as §1
[3] = test system: Staphylococcus epidermidis; test: Antibacterial activity against methicillin-sensitive Staphylococcus epidermidis 10-1 after 18 hrs by two fold serial dilution method; details: 10-1, 18 h; in short: as §1
[4] = test system: Klebsiella pneumoniae; test: Antibacterial activity against Klebsiella pneumoniae 09-2 after 18 hrs by two fold serial dilution method; details: 09-2, 18 h; in short: as §1
[5] = test system: Escherichia coli; test: Antibacterial activity against Escherichia coli 09-1 after 18 hrs by two fold serial dilution method; details: 09-1, 18 h; in short: as §1
[6] = test system: Staphylococcus epidermidis; test: Antibacterial activity against methicillin-sensitive Staphylococcus epidermidis 10-2 after 18 hrs by two fold serial dilution method; details: 10-2, 18 h; in short: as §1
[7] = test system: Pseudomonas aeruginosa; test: Antibacterial activity against Pseudomonas aeruginosa 10-3 after 18 hrs by two fold serial dilution method; details: 10-3, 18 h; in short: as §1
[8] = test system: Klebsiella pneumoniae; test: Antibacterial activity against Klebsiella pneumoniae 10-1 after 18 hrs by two fold serial dilution method; details: 10-1, 18 h; in short: as §1
[9] = test system: Escherichia coli; test: Antibacterial activity against Escherichia coli 09-3 after 18 hrs by two fold serial dilution method; details: 09-3, 18 h; in short: as §1
[10] = test system: Staphylococcus epidermidis; test: Antibacterial activity against methicillin-resistant Staphylococcus epidermidis 10-1 after 18 hrs by two fold serial dilution method; details: 10-1, 18 h
In short: (§2)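 Agar two-fold serial dilution in melted Mueller-Hinton agar, 128 to 0.008 μg/mL. Plates inoculated with 10⁴ cfu, incubated 35 °C for 18 h. MIC taken as lowest concentration giving no visible growth on the plate.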

[11] = test system: Enterococcus faecium; test: Antibacterial activity against Enterococcus faecium 09-4 after 18 hrs by two fold serial dilution method; details: 09-4, 18 h; in short: as §1
[12] = test system: Escherichia coli; test: Antibacterial activity against Escherichia coli 09-2 after 18 hrs by two fold serial dilution method; details: 09-2, 18 h; in short: as §1
[13] = test system: Enterococcus faecium; test: Antibacterial activity against Enterococcus faecium 09-6 after 18 hrs by two fold serial dilution method; details: 09-6, 18 h; in short: as §1
[14] = test system: Staphylococcus aureus; test: Antibacterial activity against methicillin-sensitive Staphylococcus aureus 10-1 after 18 hrs by two fold serial dilution method; details: 10-1, 18 h; in short: as §1
[15] = test system: Staphylococcus aureus; test: Antibacterial activity against methicillin-sensitive Staphylococcus aureus 10-5 after 18 hrs by two fold serial dilution method; details: 10-5, 18 h; in short: as §1
[16] = test system: Streptococcus pneumoniae; test: Antibacterial activity against Streptococcus pneumoniae 10-1 after 18 hrs by two fold serial dilution method; details: 10-1, 18 h; in short: as §1
[17] = test system: Staphylococcus aureus; test: Antibacterial activity against methicillin-resistant Staphylococcus aureus 10-3 after 18 hrs by two fold serial dilution method; details: 10-3, 18 h; in short: as §2
[18] = test system: Staphylococcus aureus; test: Antibacterial activity against methicillin-sensitive Staphylococcus aureus 10-6 after 18 hrs by two fold serial dilution method; details: 10-6, 18 h; in short: as §1
[19] = test system: Enterococcus faecium; test: Antibacterial activity against Enterococcus faecium 09-1 after 18 hrs by two fold serial dilution method; details: 09-1, 18 h; in short: as §1
[20] = test system: Pseudomonas aeruginosa; test: Antibacterial activity against Pseudomonas aeruginosa 10-1 after 18 hrs by two fold serial dilution method; details: 10-1, 18 h; in short: as §1
[21] = test system: Pseudomonas aeruginosa; test: Antibacterial activity against Pseudomonas aeruginosa 10-2 after 18 hrs by two fold serial dilution method; details: 10-2, 18 h; in short: as §1
[22] = test system: Escherichia coli; test: Antibacterial activity against Escherichia coli 10-2 after 18 hrs by two fold serial dilution method; details: 10-2, 18 h; in short: as §1
[23] = test system: Escherichia coli; test: Antibacterial activity against Escherichia coli 10-3 after 18 hrs by two fold serial dilution method; details: 10-3, 18 h; in short: as §1
[24] = test system: Staphylococcus epidermidis; test: Antibacterial activity against methicillin-resistant Staphylococcus epidermidis 10-2 after 18 hrs by two fold serial dilution method; details: 10-2, 18 h; in short: as §2
[25] = test system: Klebsiella pneumoniae; test: Antibacterial activity against Klebsiella pneumoniae 10-3 after 18 hrs by two fold serial dilution method; details: 10-3, 18 h; in short: as §1
[26] = test system: Staphylococcus aureus; test: Antibacterial activity against methicillin-sensitive Staphylococcus aureus 10-4 after 18 hrs by two fold serial dilution method; details: 10-4, 18 h; in short: as §1
[27] = test system: Enterococcus faecalis; test: Antibacterial activity against Enterococcus faecalis 09-1 after 18 hrs by two fold serial dilution method; details: 09-1, 18 h; in short: as §1
[28] = test system: Staphylococcus aureus; test: Antibacterial activity against methicillin-resistant Staphylococcus aureus 10-1 after 18 hrs by two fold serial dilution method; details: 10-1, 18 h; in short: as §2
[29] = test system: Staphylococcus aureus; test: Antibacterial activity against methicillin-resistant Staphylococcus aureus 10-4 after 18 hrs by two fold serial dilution method; details: 10-4, 18 h; in short: as §2
[30] = test system: Enterococcus faecium; test: Antibacterial activity against Enterococcus faecium 09-5 after 18 hrs by two fold serial dilution method; details: 09-5, 18 h; in short: as §1
[31] = test system: Staphylococcus aureus; test: Antibacterial activity against methicillin-resistant Staphylococcus aureus 10-2 after 18 hrs by two fold serial dilution method; details: 10-2, 18 h; in short: as §2
[32] = test system: Escherichia coli; test: Antibacterial activity against Escherichia coli ATCC 25922 after 18 hrs by two fold serial dilution method; details: ATCC 25922, 18 h; in short: as §1
[33] = test system: Staphylococcus aureus; test: Antibacterial activity against Staphylococcus aureus ATCC 25923 after 18 hrs by two fold serial dilution method; details: ATCC 25923, 18 h; in short: as §1
[34] = test system: Staphylococcus aureus; test: Antibacterial activity against methicillin-sensitive Staphylococcus aureus 10-2 after 18 hrs by two fold serial dilution method; details: 10-2, 18 h; in short: as §1
[35] = test system: Staphylococcus aureus; test: Antibacterial activity against methicillin-sensitive Staphylococcus aureus 10-3 after 18 hrs by two fold serial dilution method; details: 10-3, 18 h; in short: as §1
[36] = test system: Enterococcus faecium; test: Antibacterial activity against Enterococcus faecium 09-2 after 18 hrs by two fold serial dilution method; details: 09-2, 18 h; in short: as §1
[37] = test system: Enterococcus faecium; test: Antibacterial activity against Enterococcus faecium 09-3 after 18 hrs by two fold serial dilution method; details: 09-3, 18 h; in short: as §1
[38] = test system: Escherichia coli; test: Antibacterial activity against Escherichia coli 10-1 after 18 hrs by two fold serial dilution method; details: 10-1, 18 h; in short: as §1

SMILES | MIC [1] [µg/mL] | MIC [2] [µg/mL] | MIC [3] [µg/mL] | MIC [4] [µg/mL] | MIC [6] [µg/mL] | MIC [7] [µg/mL] | MIC [8] [µg/mL] | MIC [10] [µg/mL] | MIC [11] [µg/mL] | MIC [12] [µg/mL] | MIC [13] [µg/mL] | MIC [14] [µg/mL] | MIC [15] [µg/mL] | MIC [16] [µg/mL] | MIC [17] [µg/mL] | MIC [18] [µg/mL] | MIC [19] [µg/mL] | MIC [20] [µg/mL] | MIC [21] [µg/mL] | MIC [22] [µg/mL] | further results
NCC1CN(c2nc3c(cc2F)c(=O)c(C(=O)O)cn3-c2ccc(F)cc2F)C/C1=N\OCF (racemic) | 16 (≈ 33.4 µM) | 32 (≈ 66.8 µM) | 32 (≈ 66.8 µM) | > 128 | 32 (≈ 66.8 µM) | 32 (≈ 66.8 µM) | 0.5 (≈ 1.04 µM) | 4 (≈ 8.34 µM) | 0.5 (≈ 1.04 µM) | > 128 | 0.5 (≈ 1.04 µM) | 0.06 (≈ 0.125 µM) | 0.125 (≈ 0.261 µM) | 0.125 (≈ 0.261 µM) | 64 (≈ 134 µM) | 0.125 (≈ 0.261 µM) | 64 (≈ 134 µM) | 4 (≈ 8.34 µM) | > 128 | 4 (≈ 8.34 µM) | MIC [5]: 128 µg/mL (≈ 267 µM); MIC [9]: > 128 µg/mL; MIC [23]: 32 µg/mL (≈ 66.8 µM); MIC [24]: 8 µg/mL (≈ 16.7 µM); MIC [25]: 4 µg/mL (≈ 8.34 µM); MIC [26]: 0.125 µg/mL (≈ 0.261 µM); MIC [27]: 32 µg/mL (≈ 66.8 µM); MIC [28]: 64 µg/mL (≈ 134 µM); MIC [29]: 64 µg/mL (≈ 134 µM); MIC [30]: 64 µg/mL (≈ 134 µM); MIC [31]: 16 µg/mL (≈ 33.4 µM); MIC [32]: 0.125 µg/mL (≈ 0.261 µM); MIC [33]: 0.25 µg/mL (≈ 0.521 µM); MIC [34]: 4 µg/mL (≈ 8.34 µM); MIC [35]: 0.125 µg/mL (≈ 0.261 µM); MIC [36]: 64 µg/mL (≈ 134 µM); MIC [37]: 32 µg/mL (≈ 66.8 µM); MIC [38]: 128 µg/mL (≈ 267 µM)
COc1c(N2C[C@@H]3CCCN[C@@H]3C2)c(F)cc2c(=O)c(C(=O)O)cn(C3CC3)c12 [MOXIFLOXACIN] | 1 (≈ 2.49 µM) | 16 (≈ 39.9 µM) | 2 (≈ 4.98 µM) | 16 (≈ 39.9 µM) | 16 (≈ 39.9 µM) | 4 (≈ 9.96 µM) | 0.03 (≈ 0.0747 µM) | 0.5 (≈ 1.25 µM) | 0.008 (≈ 0.0199 µM) | 32 (≈ 79.7 µM) | 0.125 (≈ 0.311 µM) | 0.008 (≈ 0.0199 µM) | 0.03 (≈ 0.0747 µM) | 0.008 (≈ 0.0199 µM) | 8 (≈ 19.9 µM) | 0.008 (≈ 0.0199 µM) | 16 (≈ 39.9 µM) | 0.5 (≈ 1.25 µM) | 16 (≈ 39.9 µM) | 0.5 (≈ 1.25 µM) | MIC [23]: 4 µg/mL (≈ 9.96 µM); MIC [24]: 1 µg/mL (≈ 2.49 µM); MIC [25]: 0.5 µg/mL (≈ 1.25 µM); MIC [26]: 0.008 µg/mL (≈ 0.0199 µM); MIC [27]: 8 µg/mL (≈ 19.9 µM); MIC [28]: 8 µg/mL (≈ 19.9 µM); MIC [29]: 8 µg/mL (≈ 19.9 µM); MIC [30]: 16 µg/mL (≈ 39.9 µM); MIC [31]: 8 µg/mL (≈ 19.9 µM); MIC [32]: 0.008 µg/mL (≈ 0.0199 µM); MIC [33]: 0.008 µg/mL (≈ 0.0199 µM); MIC [34]: 4 µg/mL (≈ 9.96 µM); MIC [35]: 0.008 µg/mL (≈ 0.0199 µM); MIC [36]: 16 µg/mL (≈ 39.9 µM); MIC [37]: 2 µg/mL (≈ 4.98 µM)
NCC1CN(c2ccc3c(=O)c(C(=O)O)cn(C4CC4)c3n2)C/C1=N\OCF (racemic) | 4 (≈ 10.3 µM) | 64 (≈ 164 µM) | 16 (≈ 41.1 µM) | > 128 | 32 (≈ 82.2 µM) | 32 (≈ 82.2 µM) | 0.5 (≈ 1.28 µM) | 32 (≈ 82.2 µM) | 2 (≈ 5.14 µM) | > 128 | 1 (≈ 2.57 µM) | 0.03 (≈ 0.077 µM) | 0.125 (≈ 0.321 µM) | 0.25 (≈ 0.642 µM) | > 128 | 0.125 (≈ 0.321 µM) | 64 (≈ 164 µM) | 2 (≈ 5.14 µM) | > 128 | 4 (≈ 10.3 µM) | MIC [5]: > 128 µg/mL; MIC [9]: > 128 µg/mL; MIC [23]: > 128 µg/mL; MIC [24]: 64 µg/mL (≈ 164 µM); MIC [25]: 4 µg/mL (≈ 10.3 µM); MIC [26]: 0.25 µg/mL (≈ 0.642 µM); MIC [27]: 64 µg/mL (≈ 164 µM); MIC [28]: > 128 µg/mL; MIC [29]: > 128 µg/mL; MIC [30]: 16 µg/mL (≈ 41.1 µM); MIC [31]: 64 µg/mL (≈ 164 µM); MIC [32]: 0.06 µg/mL (≈ 0.154 µM); MIC [33]: 0.25 µg/mL (≈ 0.642 µM); MIC [34]: 128 µg/mL (≈ 329 µM); MIC [35]: 0.25 µg/mL (≈ 0.642 µM); MIC [36]: 64 µg/mL (≈ 164 µM); MIC [37]: 64 µg/mL (≈ 164 µM); MIC [38]: > 128 µg/mL
